Laboratory results reported in ChEMBL document CHEMBL1124558, “Differential effects of a series of hydroxamic acid derivatives on 5-lipoxygenase and cyclooxygenase from neutrophils and 12-lipoxygenase from platelets and their in vivo effects on inflammation and anaphylaxis” (J Med Chem, 1989).

What was measured:
[1] = target: T1, Polyunsaturated fatty acid 5-lipoxygenase (Homo sapiens, UniProt P09917); test: In vitro inhibition of polymorphonuclear leukocyte derived human 5-lipoxygenase
T1 sequence (P09917 whole entry): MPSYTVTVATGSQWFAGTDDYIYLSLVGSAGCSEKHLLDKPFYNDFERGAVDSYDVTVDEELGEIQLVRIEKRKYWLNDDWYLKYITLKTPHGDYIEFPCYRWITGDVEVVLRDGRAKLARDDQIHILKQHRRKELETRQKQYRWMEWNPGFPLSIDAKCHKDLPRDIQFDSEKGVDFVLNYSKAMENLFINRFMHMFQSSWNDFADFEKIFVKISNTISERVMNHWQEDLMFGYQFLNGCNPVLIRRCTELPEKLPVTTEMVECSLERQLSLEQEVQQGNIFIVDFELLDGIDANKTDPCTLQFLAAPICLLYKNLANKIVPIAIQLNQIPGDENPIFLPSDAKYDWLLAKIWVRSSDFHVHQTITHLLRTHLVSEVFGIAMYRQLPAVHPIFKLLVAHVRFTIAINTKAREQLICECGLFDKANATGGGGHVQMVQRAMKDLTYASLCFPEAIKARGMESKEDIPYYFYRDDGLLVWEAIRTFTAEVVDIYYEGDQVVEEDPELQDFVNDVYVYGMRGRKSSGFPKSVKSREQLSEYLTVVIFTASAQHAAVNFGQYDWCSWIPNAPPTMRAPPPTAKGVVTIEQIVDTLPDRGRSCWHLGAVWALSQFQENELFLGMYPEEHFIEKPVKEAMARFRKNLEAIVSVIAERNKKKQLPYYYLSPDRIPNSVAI
Method in brief: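 PMNs from venous blood of healthy volunteers, isolated by dextran sedimentation and Percoll gradient (>90% pure) and held in Ca/Mg PBS with 1 mg/mL glucose and 1 μM indomethacin. Challenged with calcium ionophore and [14C]arachidonic acid for 3 min. 5-HETE measured by TLC and scintillation counting; IC50 read graphically.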

[2] = system: Mus musculus; test: In vivo inhibition of mouse ear inflammation; format: functional; parameters: concentration or dose not given beside the values
Method in brief: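 Compound or ethanol vehicle applied topically to one ear of male DBA/2J mice 60 min before arachidonic acid (2 mg/ear). […] Groups of 5 mice.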

[3] = target: T2, Polyunsaturated fatty acid 5-lipoxygenase (Rattus norvegicus, UniProt P12527); test: In vitro inhibition of rat polymorphonuclear leukocyte 5-lipoxygenase
T2 sequence (P12527 whole entry): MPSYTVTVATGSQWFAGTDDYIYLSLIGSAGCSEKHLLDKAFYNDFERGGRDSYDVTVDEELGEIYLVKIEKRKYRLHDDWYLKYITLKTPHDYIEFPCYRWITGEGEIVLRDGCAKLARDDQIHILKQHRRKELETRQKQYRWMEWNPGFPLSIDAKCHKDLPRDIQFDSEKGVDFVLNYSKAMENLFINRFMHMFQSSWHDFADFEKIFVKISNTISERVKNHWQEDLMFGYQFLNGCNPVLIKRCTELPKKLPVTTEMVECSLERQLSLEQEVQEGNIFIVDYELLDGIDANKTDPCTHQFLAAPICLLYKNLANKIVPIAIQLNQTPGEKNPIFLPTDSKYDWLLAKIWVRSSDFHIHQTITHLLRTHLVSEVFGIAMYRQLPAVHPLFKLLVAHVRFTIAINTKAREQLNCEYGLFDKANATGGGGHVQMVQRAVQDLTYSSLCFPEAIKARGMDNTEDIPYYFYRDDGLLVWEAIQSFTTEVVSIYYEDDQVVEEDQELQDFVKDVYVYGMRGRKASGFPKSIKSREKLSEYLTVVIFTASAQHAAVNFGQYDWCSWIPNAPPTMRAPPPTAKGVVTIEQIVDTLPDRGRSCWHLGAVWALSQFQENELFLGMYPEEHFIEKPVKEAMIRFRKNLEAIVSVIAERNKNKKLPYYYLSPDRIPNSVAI
Method in brief: (§1)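 Intact glycogen-elicited peritoneal PMNs pooled from 4–5 Sprague-Dawley rats (250 g), preincubated 5 min at 30 °C with compound in DMSO (≤0.1% final) plus 1 μM indomethacin. Challenge with [14C]arachidonic acid (4 μM) and A23187 (0.8 μM) for 3 min. Extraction, TLC, 5-HETE by scintillation counting.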

[4] = target: T3, Cyclooxygenase (Rattus norvegicus) (UniProt P35355+Q63921); test: In vitro inhibitory activity against rat polymorphonuclear leukocyte Prostaglandin G/H synthase at 100 uM; format: protein assay
Method in brief: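 Glycogen-elicited peritoneal PMNs from Sprague-Dawley rats were homogenized at 0 °C in 0.1 M Tris-HCl pH 8.2 with 10 μM NDGA. Compound (DMSO ≤0.1%) was preincubated 5 min at 37 °C, then 8 μM [14C]arachidonic acid with 4 mM glutathione and epinephrine was added for 10 min. TxB2 and PGF2α were measured by TLC and scintillation counting.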

[5] = target: T3, Cyclooxygenase (Rattus norvegicus); test: Inhibition of Prostaglandin G/H synthase in rat polymorphonuclear leukocytes; format: cell-based; parameters: concentration or dose not given beside the values; settings: concentration not given here
Method in brief: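 Homogenate of glycogen-elicited rat peritoneal PMNs in 0.1 M Tris-HCl pH 8.2 with 10 μM NDGA, preincubated 5 min at 37 °C with compound (≤0.1% DMSO). [14C]arachidonic acid (8 μM) added with 4 mM glutathione and epinephrine; 10 min reaction. TxB2 and PGF2α separated by TLC and counted.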

[6] = target: T4, Arachidonate 12-lipoxygenase (Rattus norvegicus) (UniProt Q02759); test: In vitro inhibitory activity against rat platelet 12-lipoxygenase at 100 uM
T4 sequence (whole entry): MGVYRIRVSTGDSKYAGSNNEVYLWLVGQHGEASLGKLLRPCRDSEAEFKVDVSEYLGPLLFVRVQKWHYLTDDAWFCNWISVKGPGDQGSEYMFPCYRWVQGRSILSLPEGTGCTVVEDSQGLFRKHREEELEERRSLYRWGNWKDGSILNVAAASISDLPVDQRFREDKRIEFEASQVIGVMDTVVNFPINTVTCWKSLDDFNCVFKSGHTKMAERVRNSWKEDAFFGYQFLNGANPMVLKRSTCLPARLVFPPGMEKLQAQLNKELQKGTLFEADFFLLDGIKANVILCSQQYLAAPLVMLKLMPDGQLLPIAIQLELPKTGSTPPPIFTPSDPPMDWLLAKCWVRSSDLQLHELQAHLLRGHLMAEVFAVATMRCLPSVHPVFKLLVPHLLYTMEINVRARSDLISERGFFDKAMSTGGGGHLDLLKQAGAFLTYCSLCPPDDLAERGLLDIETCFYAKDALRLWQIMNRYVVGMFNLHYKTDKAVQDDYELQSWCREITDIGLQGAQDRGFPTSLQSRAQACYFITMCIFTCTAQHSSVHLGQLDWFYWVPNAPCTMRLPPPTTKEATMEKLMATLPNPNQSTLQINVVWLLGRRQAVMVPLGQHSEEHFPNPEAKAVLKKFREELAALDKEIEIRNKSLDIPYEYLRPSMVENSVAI
Method in brief: (§2)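 Cell-free cytosolic 12-lipoxygenase from Sprague-Dawley rat platelets (0.4 mg/mL), preincubated 5 min at 30 °C with compound in DMSO (≤0.1% final), 25 mM Tris pH 7.4, 1 μM indomethacin, 100 μM glutathione; reaction started with 6 μM [14C]arachidonic acid and quenched with citric acid/NDGA after 3 min. 12-HETE isolated by TLC and counted by scintillation; % inhibition, duplicate.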

[7] = system: Cavia porcellus; test: In vivo inhibitory activity against guinea pig systemic anaphylaxis when administered a compound dose (200 mg/kg) perorally; format: functional; settings: po
Method in brief: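 Male Hartley guinea pigs sensitised ip with ovalbumin (2.7 mg/kg) plus LPS adjuvant, then challenged 2 weeks later with 1% ovalbumin aerosol for 30 s. Pretreated with pyrilamine, indomethacin and propranolol 20 min before challenge. Compound given in PEG 400 1 h before challenge.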

[8] = target: T5, Polyunsaturated fatty acid 5-lipoxygenase (Rattus norvegicus) (UniProt P12527); test: In vitro inhibitory activity against polymorphonuclear leukocyte 5-lipoxygenase in rat cell at 10 uM; method in brief: as §1
T5 sequence (whole entry): T2 sequence (P12527 whole entry)

[9] = target: T4, Arachidonate 12-lipoxygenase (Rattus norvegicus); test: In vitro inhibitory activity against rat platelet 12-lipoxygenase at 10 uM; method in brief: as §2
[10] = target: T6, Polyunsaturated fatty acid 5-lipoxygenase (Homo sapiens) (UniProt P09917); test: In vitro inhibitory activity against polymorphonuclear leukocyte 5-lipoxygenase in human cell at 10 uM
T6 sequence (whole entry): T1 sequence (P09917 whole entry)
Method in brief: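 Human PMNs from venous blood of a healthy volunteer (EDTA) were purified by dextran sedimentation, a Percoll gradient and NH4Cl red-cell lysis (>90% pure). They were held in Ca/Mg PBS with 1 mg/mL glucose and 1 μM indomethacin, then challenged with A23187 (0.8 μM) and [14C]arachidonic acid (4 μM) for 3 min. 5-HETE was measured by TLC and scintillation counting.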

[11] = target: T5, Polyunsaturated fatty acid 5-lipoxygenase (Rattus norvegicus); test: In vitro inhibitory activity against polymorphonuclear leukocyte 5-lipoxygenase in rat cell at 1 uM; method in brief: as §1

SMILES	IC50 [1] [nM]	IC50 [3] [nM]	inhibition [4] [%]	inhibition [5] [%]	inhibition [6] [%]	inhibition [8] [%]	inhibition [9] [%]	inhibition [10] [%]	inhibition [11] [%]	Inhibition [2] [%]	inhibition in vivo at 200 mg/kg [7] [%]
COc1ccc(CCCC(=O)N(C)O)cc1	1300	300	–	< 10	–	–	–	–	–	67	60
O=C(COc1ccccc1)N(O)CCc1ccccc1	1200	1000	65	–	–	–	–	–	–	–	–
O=C(Cc1ccc(OCc2ccccc2)cc1)N(O)CCCc1ccccc1	600	500	–	< 10	–	–	–	–	–	12	–
CC(C)Cc1ccc(C(C)C(=O)N(Cc2ccccc2)OCc2ccccc2)cc1 (stereo unspecified)	–	–	–	39	–	< 10	< 10	< 10	–	–	–
O=C(O)CCCN(O)C(=O)CCCc1ccccc1	–	–	–	< 10	15	1	–	–	–	34	–
COc1ccc(CC(=O)N(O)CCc2ccccc2)cc1	2500	1000	–	48	–	–	–	–	–	51	–
COc1ccc(CCCC(=O)N(O)CCc2ccccc2)cc1	250	120	–	–	–	–	–	–	–	64	0
CN(O)C(=O)CCCCc1ccccc1	250	110	–	< 10	–	–	–	–	–	77	9
O=C(Cc1ccc(OCc2ccccc2)cc1)NO	–	–	–	16	–	–	–	–	3	–	–

More lines, in order of falling IC50 [1], values ahead:

IC50 [1] [nM]	IC50 [3] [nM]	inhibition [4] [%]	inhibition [5] [%]	inhibition [6] [%]	inhibition [8] [%]	inhibition [9] [%]	inhibition [10] [%]	inhibition [11] [%]	SMILES	Inhibition [2] [%]	inhibition in vivo at 200 mg/kg [7] [%]
3000	2500	–	44	< 10	–	–	–	–	CCC(Cc1ccccc1)N(O)C(=O)Cc1ccc(OCc2ccccc2)cc1 (stereo unspecified)	38	–
2000	1000	20	–	–	–	–	–	–	CC(C)Cc1ccc(C(C)C(=O)N(O)Cc2ccccc2)cc1 (stereo unspecified)	–	–
1000	80	30	–	–	–	–	–	–	CN(O)C(=O)Cc1cccc(OCc2ccc3ccccc3n2)c1	68	–
500	300	–	44	–	–	–	–	–	CCOC(=O)CCCN(O)C(=O)CCCc1ccccc1	54	–
300	250	18	–	–	–	–	–	–	O=C(CCOc1ccccc1)N(O)CCc1ccccc1	–	–
150	50	–	50	–	–	–	–	–	O=C(CCCCc1ccccc1)N(O)Cc1ccccc1	52	–
130	150	–	18	–	–	–	–	–	O=C(CCCc1ccccc1)N(O)Cc1ccccc1	51	0
100	100	15	–	–	–	–	–	–	O=C(CCc1ccccc1)N(O)CCCc1ccccc1	67	0
100	300	–	< 10	–	–	–	–	–	CC(C(=O)N(O)CCc1ccccc1)c1cccc(OCc2ccccc2)c1 (stereo unspecified)	–	–
